# Assay results as given in ChEMBL document CHEMBL1123624, “Prodrugs of L-cysteine as protective agents against acetaminophen-induced hepatotoxicity. 2-(Polyhydroxyalkyl)- and 2-(polyacetoxyalkyl)thiazolidine-4(R)-carboxylic acids” (1987).
# Key:
# Mus musculus [1] = species: Mus musculus; assay: Number of mice with necrosis was measured for compound along with acetaminophen and number of animals showing necrosis rating of 0 was reported.; type: functional
# Mus musculus [2] = species: Mus musculus; assay: Number of mice with necrosis was measured for compound along with acetaminophen and number of animals showing necrosis rating of 1+ was reported.; type: functional
# Mus musculus [3] = species: Mus musculus; assay: Number of mice with necrosis was measured for compound along with acetaminophen and number of animals showing necrosis rating of 2+ was reported.; type: functional
# Mus musculus [4] = species: Mus musculus; assay: Number of mice with necrosis was measured for compound along with acetaminophen and number of animals showing necrosis rating of 3+ was reported.; type: functional
# Mus musculus [5] = species: Mus musculus; assay: Number of mice with necrosis was measured for compound along with acetaminophen and number of animals showing necrosis rating of 4+ was reported.; type: functional
# Mus musculus [6] = species: Mus musculus; assay: Protection of mice against acetaminophen-induced Hepatotoxicity; type: functional
# Outline: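 Fasted male Swiss-Webster mice (19–31 g) were given acetaminophen 750 mg/kg ip, then prodrug 2.45 mmol/kg ip 30 min later. Outcomes were 48-h survival plus histology. Central-lobe liver sections came from animals found dead at 12/24/48 h or killed at 48 h. Sections were formalin-fixed and H&E-stained. Necrosis was rated blind using Mitchell's scale.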
# Mus musculus [7] = species: Mus musculus; assay: Percentage survival of mice after 48 hr.; type: functional; set-up: concentration or dose not given beside the values
# Outline: (§1)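 Male Swiss-Webster mice (19–31 g) were fasted overnight with water available. They received acetaminophen 750 mg/kg (4.97 mmol/kg) ip and then, 30 min later, prodrug 2.45 mmol/kg ip. The prodrug was given in sterile water, sterile 0.1 N NaHCO3, or as a slurry in 2% CMC. Food was then restored, and animals were checked at 12, 24 and 48 h. Survivors were counted at 48 h.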
# Rattus norvegicus [8] = species: Rattus norvegicus; assay: In vitro increased GSH content of rat hepatocytes when incubated with compound after 4 hr at 2.5 mM concentration.; type: functional, Hepatocyte
# Outline: (§2)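 Primary rat hepatocyte cultures exposed to prodrug for 4 h; medium aspirated, cells rinsed with cold PBS, deproteinized with 5% sulfosalicylic acid. Total GSH (GSH + GSSG) measured by modified DTNB–glutathione reductase recycling, from cycling rate (ΔOD 412 nm/min); expressed as nmol/10^6 cells ± SE and relative to untreated controls.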
# Mus musculus [9] = species: Mus musculus; assay: Number of mice with necrosis was measured for compound along with acetaminophen showing necrosis rating of 4+ was reported.; type: functional
# Mus musculus [10] = species: Mus musculus; assay: Number of mice with necrosis was measured for compound along with acetaminophen showing necrosis rating of 0 was reported.; type: functional
# Mus musculus [11] = species: Mus musculus; assay: Number of mice with necrosis was measured for compound along with acetaminophen showing necrosis rating of 1+ was reported.; type: functional
# Mus musculus [12] = species: Mus musculus; assay: Number of mice with necrosis was measured for compound along with acetaminophen showing necrosis rating of 2+ was reported.; type: functional
# Mus musculus [13] = species: Mus musculus; assay: Number of mice with necrosis was measured for compound along with acetaminophen showing necrosis rating of 3+ was reported.; type: functional
# Mus musculus [14] = species: Mus musculus; assay: No of mice protected out of 12 against acetaminophen-induced Hepatotoxicity after 48 h; type: functional; outline: as §1
# Rattus norvegicus [15] = species: Rattus norvegicus; assay: Inhibitory effect on GSH elevation elicited by compound in rat hepatocytes in the presence of buthionine sulfoximine (BSO) (0.2 mM); type: functional, Hepatocyte
# Outline: (§3)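 Primary rat hepatocytes pre-exposed to buthionine sulfoximine (0.20 mM) before 4 h incubation with prodrug (1.0 mM). Total GSH (GSH + GSSG) after PBS rinse and 5% sulfosalicylic acid deproteinization, by modified DTNB–glutathione reductase recycling (ΔOD 412 nm/min). Reported as nmol/10^6 cells ± SE and relative to untreated controls.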
# Rattus norvegicus [16] = species: Rattus norvegicus; assay: GSH level related to controls; type: functional; outline: as §2
# Rattus norvegicus [17] = species: Rattus norvegicus; assay: GSH level related to controls in the presence of buthionine sulfoximine (BSO) (0.2 mM); type: functional; outline: as §3
# Rattus norvegicus [18] = species: Rattus norvegicus; assay: In vitro increased GSH content of rat hepatocytes when incubated with compound after 4 hr at 1.0 mM concentration.; type: functional, Hepatocyte; outline: as §2
# Mus musculus [19] = species: Mus musculus; assay: No of mice protected out of 10 against acetaminophen-induced Hepatotoxicity after 48 h; type: functional; outline: as §1
Compound,No. of animals (Mus musculus [1]),No. of animals (Mus musculus [2]),No. of animals (Mus musculus [3]),No. of animals (Mus musculus [4]),No. of animals (Mus musculus [5]),Survival (Mus musculus [6]),Survival (Mus musculus [7]),[GSH] (Rattus norvegicus [8]),No. of animals (Mus musculus [9]),No. of animals (Mus musculus [10]),No. of animals (Mus musculus [11]),No. of animals (Mus musculus [12]),No. of animals (Mus musculus [13]),No. of survivors (Mus musculus [14]),[GSH] (Rattus norvegicus [15]),GSH level (Rattus norvegicus [16]),GSH level (Rattus norvegicus [17]),[GSH] (Rattus norvegicus [18]),No. of survivors (Mus musculus [19])
CC(=O)N[C@@H](CS)C(=O)O [ACETYLCYSTEINE],13,3,0,1,1,17%,94%,45.8 nM (10e6*cells)-1,,,,,,,,,,,
O=C(O)[C@@H]1CSC(C(O)C(O)C(O)CO)N1 (stereo in doubt; 1d),,,,,,,100%,,0,4,2,6,0,12,16.2 nmol/10^6 cells,1.7,0.5,61.2 nmol/10^6 cells,
CC(=O)Nc1ccc(O)cc1 [ACETAMINOPHEN],,,,,,,17%,,11,0,0,1,0,2,,,,,
O=C(O)[C@@H]1CSC(C(O)C(O)C(O)CO)N1 (stereo in doubt; 1e),,,,,,,60%,,5,3,,,,,22.6 nmol/10^6 cells,1.6,0.8,58.3 nmol/10^6 cells,6
O=C(O)[C@@H]1CSC(C(O)CO)N1 (some centres undefined),,,,,,,30%,,7,0,0,1,2,,18.3 nmol/10^6 cells,1.3,0.5,46.1 nmol/10^6 cells,3
O=C(O)[C@@H]1CSC(C(O)C(O)C(O)CO)N1 (stereo in doubt; 1b),,,,,,,40%,,7,,1,2,,,19.5 nmol/10^6 cells,1.2,,42.9 nmol/10^6 cells,4
O=C(O)[C@@H]1CSC(C(O)C(O)C(O)C(O)CO)N1 (stereo in doubt; 1f),,,,,,,60%,,4,1,3,2,0,,23.2 nmol/10^6 cells,1.6,0.7,58 nmol/10^6 cells,6
O=C(O)[C@@H]1CSC(C(O)C(O)C(O)CO)N1 (stereo in doubt; 1c),,,,,,,30%,,9,0,0,0,1,,22.4 nmol/10^6 cells,1.3,0.6,45.9 nmol/10^6 cells,3
O=C(O)[C@@H]1CSC(C(O)C(O)C(O)C(O)CO)N1 (stereo in doubt; 1h),,,,,,,40%,,6,3,0,1,,,18.9 nmol/10^6 cells,,0.5,57.8 nmol/10^6 cells,4
O=C(O)[C@@H]1CSC(C(O)C(O)C(O)C(O)CO)N1 (stereo in doubt; 1g),,,,,,,30%,,7,0,2,0,1,,25.4 nmol/10^6 cells,2.1,,75.2 nmol/10^6 cells,3
